What all share (type): cell-based
For test [1], the target named is T1, Peroxisome proliferator-activated receptor gamma coactivator 1-alpha (Homo sapiens) (UniProt Q9UBK2).
T1 sequence (whole entry): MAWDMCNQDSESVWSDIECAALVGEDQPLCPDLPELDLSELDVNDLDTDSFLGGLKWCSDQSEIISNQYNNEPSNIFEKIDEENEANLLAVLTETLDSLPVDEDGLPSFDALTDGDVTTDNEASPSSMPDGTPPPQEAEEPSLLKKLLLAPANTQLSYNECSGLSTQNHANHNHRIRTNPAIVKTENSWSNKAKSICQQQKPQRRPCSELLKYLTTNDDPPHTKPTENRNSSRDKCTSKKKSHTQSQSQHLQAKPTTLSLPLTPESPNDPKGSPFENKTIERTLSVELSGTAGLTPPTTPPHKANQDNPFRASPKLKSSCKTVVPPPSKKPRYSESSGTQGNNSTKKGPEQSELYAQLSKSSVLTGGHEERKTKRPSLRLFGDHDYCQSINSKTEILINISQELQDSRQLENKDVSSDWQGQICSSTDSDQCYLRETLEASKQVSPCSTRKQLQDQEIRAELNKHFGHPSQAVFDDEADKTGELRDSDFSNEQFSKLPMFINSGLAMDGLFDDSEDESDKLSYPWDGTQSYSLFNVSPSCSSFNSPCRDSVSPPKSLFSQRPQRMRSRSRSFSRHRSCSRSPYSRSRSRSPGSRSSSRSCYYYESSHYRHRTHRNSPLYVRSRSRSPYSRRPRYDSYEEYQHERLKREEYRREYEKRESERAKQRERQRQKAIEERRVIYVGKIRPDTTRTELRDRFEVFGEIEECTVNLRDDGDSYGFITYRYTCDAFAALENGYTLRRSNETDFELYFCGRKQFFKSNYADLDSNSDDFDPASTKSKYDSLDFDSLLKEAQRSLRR
The test is described as follows: Activation of PGC1alpha transcriptional activity (unknown origin) expressed in HEK293 cells at 20 uM after overnight incubation by luciferase reporter gene assay relative to control. In outline:
(§1)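 HEK293 cells stably carrying a luciferase reporter driven by the PGC-1α promoter, grown in high-glucose DMEM with 10% FBS, penicillin and streptomycin at 37 °C in 5% CO2. About 2800 cells per well; after 24 h, compound added at final 10 or 20 μM, or forskolin 5 μM or dexamethasone 100 nM, with equal DMSO as blank. Incubated overnight, then luciferase substrate added and luminescence read. Values normalized to DMSO (100%), mean ± SEM, Student's t test.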

Test [2] deals with T1, Peroxisome proliferator-activated receptor gamma coactivator 1-alpha (Homo sapiens). Briefly: Activation of PGC1alpha transcriptional activity (unknown origin) expressed in HEK293 cells at 10 uM after overnight incubation by luciferase reporter gene assay relative to control. The essentials: as §1
The target is the same in test [3]. Briefly: Activation of PGC1alpha transcriptional activity (unknown origin) expressed in HEK293 cells at 100 nM after overnight incubation by luciferase reporter gene assay relative to control. The essentials:
as §1

The target is the same in test [4]. The test is described as follows: Activation of PGC1alpha transcriptional activity (unknown origin) expressed in HEK293 cells at 100 nM after 24 hrs by luciferase reporter gene assay relative to control. The essentials:
as §1

For test [5] the target is unchanged. The test is described as follows: Activation of PGC1alpha transcriptional activity (unknown origin) expressed in HEK293 cells at 5 uM after 24 hrs by luciferase reporter gene assay relative to control.
Test [6] has the same target. Briefly: Activation of PGC1alpha transcriptional activity (unknown origin) expressed in HEK293 cells at 5 uM after overnight incubation by luciferase reporter gene assay relative to control. In outline: as §1

On to `C[C@H](CC[C@@H](O[C@@H]1O[C@H](CO)[C@@H](O)[C@H](O)[C@H]1O[C@@H]1O[C@H](CO)[C@@H](O)[C@H](O)[C@H]1O)C(C)(C)O)[C@H]1CC[C@@]2(C)[C@@H]3C(=O)C=C4[C@@H](CC[C@H](O[C@@H]5O[C@H](CO[C@@H]6O[C@H](CO)[C@@H](O)[C@H](O)[C@H]6O)[C@@H](O)[C@H](O)[C@H]5O)C4(C)C)[C@]3(C)[C@H](O)C[C@]12C`, for which the Activity in test [1] worked out at 126%; in test [2], 105%.

With `C[C@H](CC[C@@H](O[C@@H]1O[C@H](CO)[C@@H](O)[C@H](O)[C@H]1O[C@@H]1O[C@H](CO)[C@@H](O)[C@H](O)[C@H]1O)C(C)(C)O)[C@H]1CC[C@@]2(C)[C@@H]3CC=C4[C@@H](CC[C@H](O[C@@H]5O[C@H](CO)[C@@H](O)[C@H](O)[C@H]5O)C4(C)C)[C@]3(C)C(=O)C[C@]12C`, the Activity in test [1] is 123%; in test [2] it was 107%.

In the case of `C[C@H](CC[C@@H](O[C@@H]1O[C@H](CO)[C@@H](O)[C@H](O)[C@H]1O[C@@H]1O[C@H](CO)[C@@H](O)[C@H](O)[C@H]1O)C(C)(C)O)[C@H]1CC[C@@]2(C)[C@@H]3C(=O)C=C4[C@@H](CC[C@H](O[C@@H]5O[C@H](CO)[C@@H](O)[C@H](O)[C@H]5O)C4(C)C)[C@]3(C)[C@H](O)C[C@]12C`, the Activity was determined as 122% in test [1] and 97.8% in test [2].

As to `C[C@@H]1C[C@H]2[C@@H]3CCC4=CC(=O)C=C[C@]4(C)[C@@]3(F)[C@@H](O)C[C@]2(C)[C@@]1(O)C(=O)CO`, in test [3], the Activity worked out at 172%. The fold change (FC) in test [4] was 1.7.

On to `C[C@H](CC[C@@H](O[C@@H]1O[C@H](CO)[C@@H](O)[C@H](O)[C@H]1O[C@@H]1O[C@H](CO)[C@@H](O)[C@H](O)[C@H]1O)C(C)(C)O)[C@H]1CC[C@@]2(C)[C@@H]3CC=C4[C@@H](CC[C@H](O[C@@H]5O[C@H](CO[C@@H]6O[C@H](CO)[C@@H](O)[C@H](O)[C@H]6O)[C@@H](O)[C@H](O)[C@H]5O)C4(C)C)[C@]3(C)C(=O)C[C@]12C`, for which the results for the Activity in test [1] and in test [2] were 132% and 129%, respectively.

For the compound `C=C[C@@]1(C)CC(=O)[C@]2(O)[C@@]3(C)[C@@H](O)CCC(C)(C)[C@@H]3[C@H](O)[C@H](OC(C)=O)[C@@]2(C)O1`, in test [5], the fold change (FC) worked out at 1.4. In addition, the Activity in test [6] was determined as 145%.
